Assay outcomes (PubChem BioAssay)
Compounds with a hit are over-represented: about 2.3% of the library has one in this group of screens.
TRPC4 inh: inhibitors of mouse TRPC4 channel | actives 0.39% (n = 300,000) | Q9QUQ5 | B-score at 10 µM | AID 2247 | HEK293 TRPC4beta/mu-opioid, DAMGO-evoked Fluo4 calcium flux; stronger effect = lower value;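 active = B-score over 3 SD under the library average, no early fluorescence shift, positive overall ratio signal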
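Material: HEK293 cells with stable TRPC4beta plus mu-opioid receptor expression; probe or stimulus: DAMGO in two steps, submaximal then maximal; technique: Fluo4 calcium fluorescence by kinetic imaging, 5 s 1 Hz baseline; measure: integrated fluorescence ratio relative to baseline, converted to per-well B score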
TRPC4 act: TRPC4 (mouse) channel activation. Q9QUQ5. HEK293 TRPC4beta/mu-opioid, Fluo4 calcium fluorescence; stronger effect = higher value. B-score at 10 µM. actives 0.49% (n = 310,000). AID 2237;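 active = B-score above 5 SD of library B-scores, and initial fluorescence ratio not above library mean plus 5 SD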;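 also: positive B-score marks a calcium rise read as TRPC4 activation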
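Assay system – TRPC4beta and mu-opioid receptor HEK293 stable cells · Measured by – Fluo4 fluorescence, kinetic · Schedule – dye loading 45 min room temperature, 110 s kinetic read · Read-out – B-scored integrated calcium fluorescence ratio · Controls – buffer and maximal DAMGO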
TRPC4 PAM: allosterically enhances the mouse TRPC4 cation channel; HEK293 TRPC4beta/mu-opioid, DAMGO EC20, Fluo-4 Ca2+ flux; stronger effect = higher value; AID 2227; actives 0.42% (n = 310,000); B-score at 10 µM;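 active = B-score of calcium response area above 5 SD of library B-scores, with initial fluorescence ratio within 5 SD of library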;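 also: B-score of integrated fluorescence ratio over time as area under calcium response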
TRPC6 inh: inhibitors of mouse TRPC6 channel; Q61143; actives 1.1% (n = 310,000); B-score at 10 µM; HEK293-TRPC6, membrane potential dye, ACh-evoked depolarization; stronger effect = lower value; AID 2553;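 active = B-score under library mean minus 3 SD, initial fluorescence not abnormally high, positive integrated signal ratio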;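 also: B-score derived from integrated fluorescence ratio over the kinetic read; more negative B-score means stronger inhibition of depolarization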
Target sequence (Q61143 whole entry, looked up): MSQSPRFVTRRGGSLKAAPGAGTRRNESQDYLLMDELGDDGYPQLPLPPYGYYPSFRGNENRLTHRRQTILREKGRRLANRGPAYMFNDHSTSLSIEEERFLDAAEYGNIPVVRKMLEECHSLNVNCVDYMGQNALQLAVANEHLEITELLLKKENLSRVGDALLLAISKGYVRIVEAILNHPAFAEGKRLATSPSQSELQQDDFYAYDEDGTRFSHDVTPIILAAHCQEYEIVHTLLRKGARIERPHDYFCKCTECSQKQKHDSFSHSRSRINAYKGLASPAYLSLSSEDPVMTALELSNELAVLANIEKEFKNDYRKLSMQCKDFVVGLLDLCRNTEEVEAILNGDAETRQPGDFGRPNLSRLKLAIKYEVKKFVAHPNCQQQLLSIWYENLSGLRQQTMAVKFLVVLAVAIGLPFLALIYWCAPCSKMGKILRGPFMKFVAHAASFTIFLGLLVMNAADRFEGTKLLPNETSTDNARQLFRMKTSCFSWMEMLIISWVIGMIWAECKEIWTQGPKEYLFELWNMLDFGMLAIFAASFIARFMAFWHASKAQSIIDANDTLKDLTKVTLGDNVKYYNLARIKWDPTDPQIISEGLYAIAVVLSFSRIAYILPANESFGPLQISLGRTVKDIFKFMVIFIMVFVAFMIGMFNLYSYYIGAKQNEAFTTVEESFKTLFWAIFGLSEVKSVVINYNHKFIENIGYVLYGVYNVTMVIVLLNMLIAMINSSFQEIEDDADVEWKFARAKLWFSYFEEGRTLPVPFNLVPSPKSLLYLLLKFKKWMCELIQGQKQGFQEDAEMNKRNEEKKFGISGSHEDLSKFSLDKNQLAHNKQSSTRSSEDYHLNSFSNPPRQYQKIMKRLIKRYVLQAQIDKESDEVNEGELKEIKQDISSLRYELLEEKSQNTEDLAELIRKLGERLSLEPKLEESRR
TRPC6 activator: mouse TRPC6 channel activation | actives 0.13% (n = 310,000) | HEK293-TRPC6 membrane potential dye fluorescence; stronger effect = higher value | B-score at 10 µM | Q61143 | AID 2550;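 active = B-score of the integrated fluorescence ratio above library mean plus 3 SD, and starting fluorescence ratio within library mean plus 5 SD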;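 also: higher score means more depolarization so channel activation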
TRPC4 sel inh 2: second selectivity test of TRPC6 inhibitors: effect on mouse TRPC4 | shares compounds with TRPC6 inh | HEK293 TRPC4/MOR, membrane potential dye fluorescence; channel activated by saturating DAMGO dose | inhibition, % at 10 µM | actives 42% (n = 920);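 active = compounds whose fluorescence signal differed from control wells by over 3 SD, either direction, in both duplicate plates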
TRPC4 spec: mouse TRPC4 off-target activity of TRPC6 inhibitors; shares compounds with TRPC6 inh; HEK293 TRPC4/mu-opioid, membrane potential fluorescence; activity change, negative = inhibition, % at 10 µM; actives 61% (n = 920);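 active = rise or fall in signal beyond 3 SD of buffer-only wells in both replicate plates, either sign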;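 also: integrated kinetic ratio of fluorescence range over baseline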
HEK293 MPD ctr 2-1: parental HEK293 nonspecific activity of TRPC6 inhibitors, second screen | shares compounds with TRPC6 inh | parental HEK293 membrane potential dye fluorescence; maximal acetylcholine challenge after compound addition | signal change vs control, % at 10 µM | actives 31% (n = 920) | AID 2779;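 active = membrane potential signal moving either way by over 3 SD of the maximum-effect control, in both duplicate plates, meaning non-specific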
HEK293 MPD ctr-1: checks TRPC6 inhibitor effects in parental HEK293 cells; actives 60% (n = 920); parental HEK293 membrane potential dye fluorescence; membrane potential signal change, % at 10 µM; shares compounds with TRPC6 inh;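 active = membrane potential signal shifting up or down by more than 3 SD of buffer-only wells, on both duplicate plates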
HEK293 MPD ctr-2: checks TRPC6 modulator effects in parental HEK293 cells; shares compounds with TRPC6 inh; membrane potential dye fluorescence; membrane potential signal change, % at 10 µM; actives 51% (n = 2,400); AID 488924;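 active = membrane potential signal moves up or down beyond 5 SD from buffer-only wells, on both duplicate plates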
HEK293 MPD ctr 2-2: parental HEK293 nonspecific activity of TRPC6 modulators, second screen; shares compounds with TRPC6 inh; membrane potential dye fluorescence; after compound, maximal acetylcholine stimulation; inhibition, % at 10 µM; actives 14% (n = 2,400); AID 488926;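 active = membrane potential signal drops by more than 5 SD from the mean control signal, in both duplicate plates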;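 also: plate controls were acetylcholine ECmax control wells for no effect and buffer only wells for full effect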
TRPC4 ctr mod: tests whether TRPC6 modulators also affect mouse TRPC4. shares compounds with TRPC6 inh. HEK293 TRPC4/mu-opioid, membrane potential fluorescence. percent change from control (negative = decrease, positive = increase), % at 10 µM. actives 69% (n = 2,400);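 active = membrane potential signal moved up or down beyond 5 SD of buffer control wells, in both duplicate plates, actives on both sides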;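 also: plate controls were assay buffer wells for no effect and DAMGO maximal-effect wells for full effect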
TRPC4 ctr inh 2: mouse TRPC4 off-target activity of TRPC6 modulators, second screen | shares compounds with TRPC6 inh | HEK293 TRPC4/mu-opioid, membrane potential dye fluorescence; stimulated with maximal-effect DAMGO | inhibition, % at 10 µM | actives 55% (n = 2,400) | AID 488928;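 active = drop in membrane potential signal beyond 5 SD of the control wells in both duplicate plates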;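 also: TRPC4 counter screen for TRPC6 hits run under conditions tuned for TRPC6 not TRPC4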
TRPC6 block conf: confirmation of mouse TRPC6 inhibitors. AID 488960. shares compounds with TRPC6 inh. actives 43% (n = 3,300). HEK293-TRPC6, membrane potential dye, ACh-evoked depolarization. inhibition, % at 10 µM;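 active = fluorescence ratio falls more than 5 SD below the full-stimulation control mean, in both duplicate runs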;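 also: integrated fluorescence ratio of peak minus minimum over baseline after agonist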
TRPC6 act confirm: confirmation of mouse TRPC6 activators. shares compounds with TRPC6 inh. HEK293-TRPC6 membrane potential dye fluorescence, FDSS. activation, % at 10 µM. actives 11% (n = 2,800). AID 488961;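 active = ratio signal rise beyond 5 SD above unstimulated control wells' mean, seen in both duplicate runs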;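 also: plate controls were buffer EC0 wells for no effect and acetylcholine ECmax response for full effect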
Active calls of the source: *; i = inactive; / = no result given; + = active, no number.

SMILES	TRPC4 inh	TRPC4 act	TRPC4 PAM	TRPC6 inh	TRPC6 activator	HEK293 MPD ctr-2	HEK293 MPD ctr 2-2	TRPC4 ctr mod	TRPC4 ctr inh 2	TRPC6 block conf	TRPC6 act confirm	others
CC(=O)Nc1ccc(S(=O)(=O)N2CCN(c3cc(C)nc4ccccc34)CC2)cc1	i	i	i	-7.75*	i	-267.0%*	i	-45.0%*	70.0%*	45.5%*	i
O=C(NCCSc1ncc(-c2ccc(F)cc2)[nH]1)c1ccc2c(c1)OCO2	i	i	i	-5.79*	i	i	i	i	i	i	i
COC(=O)c1ccccc1NC(=O)CN1CCC(NC(=O)c2ccc(C)cc2)CC1	i	i	i	i	i	/	/	/	/	/	/
O=C(COc1ccccc1[N+](=O)[O-])NCCC1=CCCCC1	i	i	i	i	i	/	/	/	/	/	/
COc1ccc(C(=O)Nc2c(N)nc(SCC(=O)NCC3CCCO3)[nH]c2=O)cc1 (stereo not drawn)	i	i	i	i	i	/	/	/	/	/	/
CC(C)(C)OC(=O)N1CCC(C(=O)NCC2CCCO2)CC1 (stereo not drawn)	i	i	i	i	i	/	/	/	/	/	/
CCc1ccc(NC(=O)C2=CC(c3ccc(OC)c(OC)c3)=NS(=O)(=O)N2C)cc1	i	i	i	-5.74*	i	i	i	-17.5%*	65.5%*	i	i
COc1ccc(N(C(=O)c2cnccn2)C(C(=O)NC2CCCCC2)c2cc(OC)c(OC)c(OC)c2)cc1 (stereo not drawn)	i	i	i	i	i	/	/	/	/	/	/
CC1CCC(C(C)C)C(OCC(O)C[N+]2(C)CCCCC2)C1 (stereo not drawn)	i	i	i	i	i	/	/	/	/	/	/
COc1cc(C2C3=C(CC(C)(C)CC3=O)Nc3ccccc3N2C(C)=O)cc(OC)c1OC (stereo not drawn)	i	i	i	i	i	/	/	/	/	/	/
Cc1cc(NCCO)c2cc(O)ccc2n1	i	i	i	-7.85*	i	-251.5%*	i	-47.0%*	38.0%*	53.5%*	i
O=[N+]([O-])c1ccc(NC(=S)NCCc2ccc(F)cc2)cc1	i	i	i	-5.27*	i	i	i	i	61.5%*	i	i
CCCCn1c(N)c(N(CCOC)C(=O)c2ccc(C)c(S(=O)(=O)N3CCCCC3)c2)c(=O)[nH]c1=O	i	i	i	-5.76*	i	i	i	i	i	i	i
O=S(=O)(c1ccccc1)c1nnn2c1nc(NC1CCN(Cc3ccccc3)CC1)c1ccccc12	i	i	i	i	i	/	/	/	/	/	/
Cc1cc(C)n(C(=O)CNC(=O)c2cccc(Br)c2)n1	i	i	i	-5.82*	i	i	i	i	i	i	i
O=C(COC(=O)c1c(Cl)cccc1Cl)NC1CCCCC1	i	i	i	i	12*	121.0%*	i	23.5%*	i	/	171.0%*
COc1ccc(-c2nc3ccc(C)cn3c2NCc2ccc3c(c2)OCO3)cc1	i	i	i	i	i	/	/	/	/	/	/
Cc1ccc(CNC(=O)C2CCN(c3nc(C)cc(C)n3)CC2)cc1	i	i	i	i	i	/	/	/	/	/	/
Cc1cc(C)c(C#N)c(SCCN2CCOCC2)n1	i	i	i	i	i	/	/	/	/	/	/
CNC(=O)NC(=O)COC(=O)/C=C/c1cccc(Br)c1	i	i	i	-8.48*	i	/	/	/	/	i	i	TRPC4 sel inh 2=i;TRPC4 spec=i;HEK293 MPD ctr 2-1=i;HEK293 MPD ctr-1=i
Cc1ccc(NC(=O)CCC(=O)n2nc(C)cc2C)c(C)c1	i	i	i	-5.88*	i	i	i	i	i	i	i
CC[N+](C)(CC)CC(=O)OCC1C(C)C=C(C)CC1C (stereo not drawn)	i	i	i	-8.45*	i	/	/	/	/	i	i	TRPC4 sel inh 2=i;TRPC4 spec=i;HEK293 MPD ctr 2-1=i;HEK293 MPD ctr-1=i
CN1CCN(c2ccc([N+](=O)[O-])cc2/C=N/NC(=O)c2ccc(F)cc2)CC1	i	i	i	-6.02*	i	-174.0%*	i	-34.5%*	i	i	i
CCN1CCN(c2nc3c(c(=O)[nH]c(=O)n3C)n2CCCSc2ncccn2)CC1	i	i	i	-5.41*	i	-188.5%*	i	-22.0%*	46.5%*	i	i
COc1ccc2nc(C)cc(Nc3ccc(C)cc3)c2c1	-7*	i	i	-6.62*	i	/	/	/	/	68.4%*	i	TRPC4 sel inh 2=42.5%*;TRPC4 spec=-25.9%*;HEK293 MPD ctr 2-1=i;HEK293 MPD ctr-1=-272.5%*
O=C(NCc1ccco1)c1ccc2ccccc2n1	i	i	i	-5.08*	i	i	i	i	i	44.5%*	/
COc1ccc(OC)c(Nc2c3ccccc3nc3ccccc23)c1	-6*	i	i	-6*	i	-182.0%*	i	-30.5%*	70.0%*	53.0%*	i
